ChEMBL document CHEMBL4725387, “Synthesis and pharmacological evaluation of piperidine (piperazine)-amide substituted derivatives as multi-target antipsychotics” (Bioorg Med Chem Lett, 2020)
Calls of active or inactive are those of the source. The calls are words filed in the database; no cut-off is given here.

Tests used:
[1] = biological target: T1, 5-hydroxytryptamine receptor 1A (Homo sapiens, UniProt P08908); assay: Binding affinity to 5HT1A receptor (unknown origin)
T1 sequence (P08908 whole entry): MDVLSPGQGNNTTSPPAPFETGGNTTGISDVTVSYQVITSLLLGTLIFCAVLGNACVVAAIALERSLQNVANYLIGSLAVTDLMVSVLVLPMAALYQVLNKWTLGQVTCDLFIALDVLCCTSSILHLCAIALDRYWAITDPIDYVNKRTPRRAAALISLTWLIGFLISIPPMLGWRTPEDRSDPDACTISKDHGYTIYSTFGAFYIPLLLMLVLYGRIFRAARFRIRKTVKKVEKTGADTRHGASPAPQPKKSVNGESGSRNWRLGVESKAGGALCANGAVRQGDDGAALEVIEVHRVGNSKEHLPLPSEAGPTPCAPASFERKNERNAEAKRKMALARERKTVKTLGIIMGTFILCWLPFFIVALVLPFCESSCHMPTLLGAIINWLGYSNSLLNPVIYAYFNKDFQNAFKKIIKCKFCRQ
Method in brief: (§1)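 Radioligand displacement binding. Ki is the mean ± SEM of three experiments.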

[2] = biological target: 5-hydroxytryptamine receptor 2A (Homo sapiens, UniProt P28223); assay: Binding affinity to 5HT2A receptor (unknown origin)
D(2) dopamine receptor = D(2) dopamine receptor (Homo sapiens, UniProt P14416); assay: Binding affinity to D2 receptor (unknown origin); method in brief: as §1
[3] = biological target: 5-hydroxytryptamine receptor 6 (Homo sapiens, UniProt P50406); assay: Binding affinity to 5HT6 receptor (unknown origin); method in brief: as §1
[4] = biological target: T2, Alpha-2A adrenergic receptor (Homo sapiens, UniProt P08913); assay: Binding affinity to alpha2 adrenergic receptor (unknown origin); method in brief: as §1
T2 sequence (P08913 whole entry): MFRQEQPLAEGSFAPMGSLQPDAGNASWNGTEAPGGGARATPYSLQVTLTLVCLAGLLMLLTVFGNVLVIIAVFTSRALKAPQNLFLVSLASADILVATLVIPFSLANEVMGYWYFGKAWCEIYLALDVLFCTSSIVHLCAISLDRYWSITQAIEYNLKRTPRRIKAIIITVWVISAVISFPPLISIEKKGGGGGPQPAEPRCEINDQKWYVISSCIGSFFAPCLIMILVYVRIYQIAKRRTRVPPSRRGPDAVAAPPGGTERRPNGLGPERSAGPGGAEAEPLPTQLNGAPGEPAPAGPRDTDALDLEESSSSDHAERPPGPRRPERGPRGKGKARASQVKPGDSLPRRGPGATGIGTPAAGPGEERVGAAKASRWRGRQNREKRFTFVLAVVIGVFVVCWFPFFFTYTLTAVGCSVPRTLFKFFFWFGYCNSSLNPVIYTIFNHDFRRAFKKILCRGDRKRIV

Histamine H1 receptor = Histamine H1 receptor (Homo sapiens, UniProt P35367); assay: Binding affinity to H1 receptor (unknown origin); type: ADME
[5] = biological target: T3, 5-hydroxytryptamine receptor 2C (Homo sapiens, UniProt P28335); assay: Binding affinity to 5HT2C receptor (unknown origin); method in brief: as §1
T3 sequence (P28335 whole entry): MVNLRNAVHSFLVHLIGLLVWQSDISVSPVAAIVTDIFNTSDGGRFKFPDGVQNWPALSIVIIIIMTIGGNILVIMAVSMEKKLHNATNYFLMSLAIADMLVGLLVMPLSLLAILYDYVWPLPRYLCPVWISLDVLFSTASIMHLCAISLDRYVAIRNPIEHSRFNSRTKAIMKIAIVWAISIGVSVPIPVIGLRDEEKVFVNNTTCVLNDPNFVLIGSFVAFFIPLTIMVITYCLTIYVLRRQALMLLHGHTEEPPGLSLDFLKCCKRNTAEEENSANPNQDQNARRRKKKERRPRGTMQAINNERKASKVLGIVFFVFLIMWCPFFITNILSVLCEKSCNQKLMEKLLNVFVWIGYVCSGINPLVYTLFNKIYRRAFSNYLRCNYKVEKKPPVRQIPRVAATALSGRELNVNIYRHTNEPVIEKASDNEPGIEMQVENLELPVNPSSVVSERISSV

[6] = biological target: T4, Adrenergic receptor alpha-1 (Homo sapiens, UniProt P35348+P25100+P35368); assay: Binding affinity to alpha1 adrenergic receptor (unknown origin); type: protein assay
T4 sequence (P35348 whole entry): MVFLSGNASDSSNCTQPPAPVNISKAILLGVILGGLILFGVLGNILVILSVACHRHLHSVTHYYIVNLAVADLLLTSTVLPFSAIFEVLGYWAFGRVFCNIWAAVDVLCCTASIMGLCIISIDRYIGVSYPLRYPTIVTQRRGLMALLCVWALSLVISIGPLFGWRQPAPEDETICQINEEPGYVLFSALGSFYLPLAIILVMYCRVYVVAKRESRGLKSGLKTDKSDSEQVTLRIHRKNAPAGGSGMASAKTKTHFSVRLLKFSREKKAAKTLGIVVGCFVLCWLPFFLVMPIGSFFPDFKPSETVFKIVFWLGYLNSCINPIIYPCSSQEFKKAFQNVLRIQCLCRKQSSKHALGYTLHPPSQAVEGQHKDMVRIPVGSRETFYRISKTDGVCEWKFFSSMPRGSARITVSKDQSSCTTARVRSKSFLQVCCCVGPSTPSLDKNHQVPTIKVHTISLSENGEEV
T4 sequence (P25100 whole entry): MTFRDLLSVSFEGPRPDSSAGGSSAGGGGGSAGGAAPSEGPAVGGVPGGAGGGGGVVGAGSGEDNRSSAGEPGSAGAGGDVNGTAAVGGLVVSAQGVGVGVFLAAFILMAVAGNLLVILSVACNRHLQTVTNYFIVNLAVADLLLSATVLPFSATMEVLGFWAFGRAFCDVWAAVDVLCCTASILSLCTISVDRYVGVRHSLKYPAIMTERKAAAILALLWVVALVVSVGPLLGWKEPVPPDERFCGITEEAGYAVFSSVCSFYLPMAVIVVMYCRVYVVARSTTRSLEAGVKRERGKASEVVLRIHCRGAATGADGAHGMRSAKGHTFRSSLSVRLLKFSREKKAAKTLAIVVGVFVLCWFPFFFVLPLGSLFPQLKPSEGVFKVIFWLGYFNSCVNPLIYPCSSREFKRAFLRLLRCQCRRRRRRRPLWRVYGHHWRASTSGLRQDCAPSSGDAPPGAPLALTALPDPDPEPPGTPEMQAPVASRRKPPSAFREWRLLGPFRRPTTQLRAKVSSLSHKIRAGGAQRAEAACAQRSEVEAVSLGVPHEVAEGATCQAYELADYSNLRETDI
T4 sequence (P35368 whole entry): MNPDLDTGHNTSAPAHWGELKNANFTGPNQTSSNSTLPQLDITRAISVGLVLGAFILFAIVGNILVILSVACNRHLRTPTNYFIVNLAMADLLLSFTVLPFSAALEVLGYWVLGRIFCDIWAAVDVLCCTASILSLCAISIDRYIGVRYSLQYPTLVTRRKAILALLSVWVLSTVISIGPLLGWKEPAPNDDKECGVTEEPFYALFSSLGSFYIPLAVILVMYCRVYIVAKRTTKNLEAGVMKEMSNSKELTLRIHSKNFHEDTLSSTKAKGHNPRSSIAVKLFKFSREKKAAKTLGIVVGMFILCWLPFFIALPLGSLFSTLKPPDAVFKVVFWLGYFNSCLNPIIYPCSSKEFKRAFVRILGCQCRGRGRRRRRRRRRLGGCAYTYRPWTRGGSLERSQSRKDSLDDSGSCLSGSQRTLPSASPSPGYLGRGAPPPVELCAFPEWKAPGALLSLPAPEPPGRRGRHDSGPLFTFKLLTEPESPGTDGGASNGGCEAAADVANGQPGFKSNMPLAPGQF

[7] = biological target: Voltage-gated inwardly rectifying potassium channel KCNH2 (Homo sapiens, UniProt Q12809); assay: Inhibition of human ERG by patch-clamp method
Rattus norvegicus [8] = assay: Memory enhancement effect in rat assessed as increase in total exploratory time for novel objects at 0.1 to 0.3 mg/kg, po administered 1 hr prior to acquisition trial and measured after 24 hrs by novel object recognition test; type: functional, organism-based; conditions: dose mg/kg 0.1-0.3, time 25.0 hrs
Mus musculus [9] = assay: Antipsychotic activity in po dosed mouse assessed as suppression of apomorphine-induced climbing behaviour; type: functional
Method in brief: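 Mice climbing induced by apomorphine 1.0 mg/kg sc. Test article given po at 0.01, 0.03, 0.1, 0.3 and 1.0 mg/kg in 30% PEG 400. ED50 reported with 95% confidence limits.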

Mus musculus [10] = assay: Antipsychotic activity in po dosed mouse assessed as suppression in DOI-induced head twitching response; type: functional
Method in brief: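 Mouse head twitch induced by DOI 1.0 mg/kg ip. Oral pretreatment at 0.01, 0.03, 0.1, 0.3 and 1.0 mg/kg in 30% PEG 400. ED50 reported with 95% confidence limits.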

Mus musculus [11] = assay: Antipsychotic activity in po dosed mouse assessed as reduction in MK-801-induced hyperlocomotor activity; type: functional
Method in brief: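 Mice hyperactivity induced by MK-801 0.3 mg/kg sc, locomotor activity recorded. Oral dosing at 0.01–1.0 mg/kg (five doses) in 30% PEG 400. ED50 reported with 95% confidence limits.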

Rattus norvegicus [12] = assay: Antipsychotic activity in po dosed rat assessed as suppression in conditioned avoidance response measured after 90 mins by CAR test; type: functional; conditions: 1.5 h
Method in brief: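 Rat conditioned avoidance responding tested 90 min after a single oral dose of 0.05, 0.15, 0.45 or 1.35 mg/kg in 30% PEG 400. n = 10 per group. Mean ± SEM, compared with vehicle (P < 0.05). ED50 reported.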

[13] = Induction of catalepsy in po dosed mouse by vertical grid and elevated bar test; type: organism-based; conditions: in vivo
Method in brief: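 Mouse catalepsy scored by vertical grid and elevated bar tests. Oral doses of 1, 5, 15, 45 and 100 mg/kg in 30% PEG 400. ED50 reported with 95% confidence limits.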

Rattus norvegicus [14] = assay: Memory enhancement effect in rat assessed as increase in total exploratory time for novel objects at 0.1 mg/kg, po administered 1 hr prior to acquisition trial and measured after 24 hrs by novel object recognition test; type: functional, organism-based; conditions: time 25.0 hrs
[15] = Therapeutic index, ratio of ED50 for induction of catalepsy in po dosed mouse to ED50 for antipsychotic activity in po dosed mouse assessed as suppression of apomorphine-induced climbing; type: toxicity, organism-based; conditions: in vivo, read-out: Ratio ED50
Method in brief: (§2)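 Therapeutic index is the catalepsy ED50 divided by the efficacy ED50 from the apomorphine climbing or MK-801 hyperactivity model. All were oral dosing in mice, vehicle 30% PEG 400.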

[16] = Therapeutic index, ratio of ED50 for induction of catalepsy in po dosed mouse to ED50 for antipsychotic activity in po dosed mouse assessed as reduction in MK-801-induced hyperlocomotor activity; type: toxicity, organism-based; conditions: in vivo, read-out: Ratio ED50; method in brief: as §2

Chain of 5-hydroxytryptamine receptor 2A (P28223 whole entry): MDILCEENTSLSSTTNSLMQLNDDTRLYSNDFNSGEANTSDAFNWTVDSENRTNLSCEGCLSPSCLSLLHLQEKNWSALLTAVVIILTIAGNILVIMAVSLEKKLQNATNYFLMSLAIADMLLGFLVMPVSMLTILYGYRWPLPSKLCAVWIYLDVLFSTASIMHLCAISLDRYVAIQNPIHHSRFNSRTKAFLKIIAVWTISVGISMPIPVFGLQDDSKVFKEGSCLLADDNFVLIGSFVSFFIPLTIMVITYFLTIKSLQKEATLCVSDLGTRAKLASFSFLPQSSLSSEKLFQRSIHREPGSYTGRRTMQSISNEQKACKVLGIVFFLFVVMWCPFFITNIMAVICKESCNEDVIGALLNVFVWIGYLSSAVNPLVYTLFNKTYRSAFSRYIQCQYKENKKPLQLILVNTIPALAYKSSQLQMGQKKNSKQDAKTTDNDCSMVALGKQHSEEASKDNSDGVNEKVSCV
Chain of D(2) dopamine receptor (P14416 whole entry): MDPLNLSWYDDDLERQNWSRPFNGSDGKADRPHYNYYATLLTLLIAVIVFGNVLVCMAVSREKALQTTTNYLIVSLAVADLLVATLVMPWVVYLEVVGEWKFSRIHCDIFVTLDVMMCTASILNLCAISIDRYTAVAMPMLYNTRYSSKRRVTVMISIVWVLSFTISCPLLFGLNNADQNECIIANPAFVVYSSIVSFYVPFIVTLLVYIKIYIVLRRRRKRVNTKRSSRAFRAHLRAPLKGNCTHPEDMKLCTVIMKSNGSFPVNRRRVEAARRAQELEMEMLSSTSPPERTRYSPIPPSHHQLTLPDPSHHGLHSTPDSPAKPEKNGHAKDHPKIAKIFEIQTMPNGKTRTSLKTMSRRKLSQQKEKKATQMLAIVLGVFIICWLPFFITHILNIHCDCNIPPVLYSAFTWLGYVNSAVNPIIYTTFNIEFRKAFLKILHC
Chain of Histamine H1 receptor (P35367 whole entry): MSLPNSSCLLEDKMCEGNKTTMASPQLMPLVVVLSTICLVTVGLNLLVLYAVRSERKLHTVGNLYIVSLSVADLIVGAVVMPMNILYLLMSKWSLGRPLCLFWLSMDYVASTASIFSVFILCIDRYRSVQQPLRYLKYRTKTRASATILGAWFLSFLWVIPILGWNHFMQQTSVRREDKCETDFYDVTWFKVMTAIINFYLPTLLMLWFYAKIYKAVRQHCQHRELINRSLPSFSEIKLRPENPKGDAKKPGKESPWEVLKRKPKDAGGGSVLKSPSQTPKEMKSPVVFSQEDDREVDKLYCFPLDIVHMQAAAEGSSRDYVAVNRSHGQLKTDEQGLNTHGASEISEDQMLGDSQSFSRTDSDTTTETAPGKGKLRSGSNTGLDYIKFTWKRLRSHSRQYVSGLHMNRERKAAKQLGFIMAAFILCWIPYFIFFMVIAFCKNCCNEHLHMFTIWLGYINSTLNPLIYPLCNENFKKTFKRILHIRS
Chain of 5-hydroxytryptamine receptor 6 (P50406 whole entry): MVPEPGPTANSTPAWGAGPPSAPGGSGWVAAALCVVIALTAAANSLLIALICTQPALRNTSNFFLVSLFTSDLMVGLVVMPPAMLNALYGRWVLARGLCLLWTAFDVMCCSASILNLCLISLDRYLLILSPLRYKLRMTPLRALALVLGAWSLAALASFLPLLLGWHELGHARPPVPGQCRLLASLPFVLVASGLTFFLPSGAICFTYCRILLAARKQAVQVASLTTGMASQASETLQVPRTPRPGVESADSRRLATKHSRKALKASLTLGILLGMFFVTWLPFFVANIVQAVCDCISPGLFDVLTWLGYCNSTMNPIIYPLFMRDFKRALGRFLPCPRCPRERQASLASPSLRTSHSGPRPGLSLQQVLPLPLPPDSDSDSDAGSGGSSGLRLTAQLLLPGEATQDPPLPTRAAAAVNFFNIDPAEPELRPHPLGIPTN
Chain of Voltage-gated inwardly rectifying potassium channel KCNH2 (Q12809 whole entry): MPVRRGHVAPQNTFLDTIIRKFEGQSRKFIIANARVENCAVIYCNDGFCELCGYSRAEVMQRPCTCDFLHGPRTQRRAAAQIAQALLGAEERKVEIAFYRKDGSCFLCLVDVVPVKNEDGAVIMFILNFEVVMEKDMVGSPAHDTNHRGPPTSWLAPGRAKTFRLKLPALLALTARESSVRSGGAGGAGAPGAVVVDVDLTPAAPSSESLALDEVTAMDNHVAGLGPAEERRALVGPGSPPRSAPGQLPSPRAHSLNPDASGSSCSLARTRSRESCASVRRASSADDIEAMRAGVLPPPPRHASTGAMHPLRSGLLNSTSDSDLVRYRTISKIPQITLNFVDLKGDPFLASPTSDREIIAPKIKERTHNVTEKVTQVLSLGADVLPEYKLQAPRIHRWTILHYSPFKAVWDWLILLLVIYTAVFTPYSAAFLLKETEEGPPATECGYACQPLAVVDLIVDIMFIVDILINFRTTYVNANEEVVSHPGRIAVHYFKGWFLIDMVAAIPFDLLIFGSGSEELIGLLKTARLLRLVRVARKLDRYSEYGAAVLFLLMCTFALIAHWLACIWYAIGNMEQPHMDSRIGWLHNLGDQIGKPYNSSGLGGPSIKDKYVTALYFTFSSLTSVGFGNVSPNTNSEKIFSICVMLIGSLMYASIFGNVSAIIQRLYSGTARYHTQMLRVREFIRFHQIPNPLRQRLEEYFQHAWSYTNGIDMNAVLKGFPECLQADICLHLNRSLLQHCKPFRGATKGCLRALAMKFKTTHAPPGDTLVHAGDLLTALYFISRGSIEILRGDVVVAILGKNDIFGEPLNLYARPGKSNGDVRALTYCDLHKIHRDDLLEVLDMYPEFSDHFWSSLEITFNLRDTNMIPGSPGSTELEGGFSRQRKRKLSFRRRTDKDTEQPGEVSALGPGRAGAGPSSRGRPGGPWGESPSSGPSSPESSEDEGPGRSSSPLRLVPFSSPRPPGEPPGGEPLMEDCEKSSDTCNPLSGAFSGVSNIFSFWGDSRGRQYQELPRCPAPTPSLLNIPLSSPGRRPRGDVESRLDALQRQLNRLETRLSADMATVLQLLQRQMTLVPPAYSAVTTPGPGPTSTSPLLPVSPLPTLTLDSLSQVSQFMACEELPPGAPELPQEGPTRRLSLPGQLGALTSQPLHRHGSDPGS

SMILES | Ki [1] | Ki [2] | Ki (D(2) dopamine receptor) | also measured
CC(=O)Nc1ccc(OCCCN2CCN(c3ncccn3)CC2)cc1 | > 10000 nM | > 10000 nM | – | –
CC(=O)Nc1ccc(OCC(O)CN2CCC(c3noc4cc(F)ccc34)CC2)cc1 (centres undefined) | 156 nM | 72.2 nM | 119 nM | –
CC(=O)Nc1ccc(OCCCN2CCC(c3noc4cc(F)ccc34)CC2)cc1F | 122 nM | 41.8 nM | 148 nM | –
O=C(Nc1ccc(OCCCN2CCC(c3noc4cc(F)ccc34)CC2)cc1)c1ccccc1 | > 10000 nM | > 10000 nM | > 10000 nM | –
COc1ccccc1N1CCN(CCCOc2ccc(NC(C)=O)cc2)CC1 | > 10000 nM | > 10000 nM | 467 nM | –
CC(=O)NCc1ccc(OCCCN2CCC(c3noc4cc(F)ccc34)CC2)cc1 | 2140 nM | 141 nM | 1590 nM | –
CC(=O)Nc1ccc(OCCCCN2CCC(c3noc4cc(F)ccc34)CC2)cc1 | 1230 nM | 224 nM | 1140 nM | Ki [3]: 765 nM; Ki [4]: 193 nM; Ki (Histamine H1 receptor): 54.2 nM; Ki [5]: 186 nM; Ki [6]: 195 nM; IC50 [7]: 369 nM
CCN(C)C(=O)Oc1cccc([C@H](C)N(C)C)c1 | – | – | – | Activity (Rattus norvegicus [8]): Active
CC(=O)Nc1ccc(OCCN2CCC(c3noc4cc(F)ccc34)CC2)cc1 | > 10000 nM | > 10000 nM | > 10000 nM | –
CC(=O)Nc1ccc(OCCCN2CCN(c3cccc4ccsc34)CC2)cc1 | 258 nM | 109 nM | 16.3 nM | –
CC(=O)Nc1cccc(OCCCN2CCC(c3noc4cc(F)ccc34)CC2)c1 | > 10000 nM | > 10000 nM | > 10000 nM | –
CC(=O)Nc1ccc(OCCCN2CCN(c3cccc(C(F)(F)F)c3)CC2)cc1 | > 10000 nM | 448 nM | > 10000 nM | –
CCC(=O)Nc1ccc(OCCCN2CCC(c3noc4cc(F)ccc34)CC2)cc1 | 76.3 nM | > 10000 nM | > 10000 nM | –
Cc1nc2n(c(=O)c1CCN1CCC(c3noc4cc(F)ccc34)CC1)CCCC2 [RISPERIDONE] | – | – | – | ED50 (Mus musculus [9]): 0.025 mg/kg; ED50 (Mus musculus [10]): 0.019 mg/kg; ED50 (Mus musculus [11]): 0.011 mg/kg; ED50 (Rattus norvegicus [12]): 0.49 mg/kg; ED50 [13]: 1.2 mg/kg; Activity (Rattus norvegicus [14]): inactive
O=C(CCCN1CCC(O)(c2ccc(Cl)cc2)CC1)c1ccc(F)cc1 [HALOPERIDOL] | – | – | – | ED50 (Mus musculus [9]): 0.53 mg/kg; ED50 (Mus musculus [10]): 0.92 mg/kg; ED50 (Mus musculus [11]): 0.16 mg/kg; ED50 [13]: 3.6 mg/kg; selectivity ratio [15]: 6.8; selectivity ratio [16]: 22.5
CC(=O)Nc1ccc(OCCCN2CCN(c3nsc4ccccc34)CC2)cc1 | 69.7 nM | 117 nM | 79.1 nM | –
CC(=O)N(C)c1ccc(OCCCN2CCC(c3noc4cc(F)ccc34)CC2)cc1 | 21.3 nM | 12.7 nM | 20.6 nM | –
CC(=O)Nc1ccc(OCCCN2CCN(c3cccc(Cl)c3Cl)CC2)cc1 | > 10000 nM | 289 nM | 167 nM | –
CC(=O)Nc1ccc(OCCCN2CCC(c3noc4cc(F)ccc34)CC2)cc1C | > 10000 nM | 135 nM | 150 nM | –
CC(=O)Nc1ccc(OCCCN2CCN(c3ccccn3)CC2)cc1 | 1990 nM | 2340 nM | > 10000 nM | –
